Screening data (PubChem BioAssay)
The entries come from a sample that favours hits as a whole.
GAA850 FXN act = activators of GAA850 frataxin (FXN) promoter; activation, % at 6 µM; HEK293 lucGAA850 FXN promoter luciferase reporter, 24 h; percent of 10 µM SAHA response; 360,000 compounds, 0.56% hits;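 active = activation above the average of all compounds screened plus 3 SD, cutoff fixed separately per campaign, cut at about 7.5% in these data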;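 note: 0% = DMSO wells and 100% = 10 µM SAHA wells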
CHOP inh = CHOP inhibition in unfolded protein response; inhibition, % at 10 µM; CHO-K1 CHOP-promoter luciferase, tunicamycin-induced, 15-18 h; 220,000 compounds, 3.8% hits;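 active = compounds that reduced the stress-induced luciferase reporter signal by more than about 70% of percent inhibition, limit read from the data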;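 note: 0% = tunicamycin plus vehicle and 100% = wells without tunicamycin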
UPR CHOP act = apoptotic UPR (CHOP) activation. CHO-CHOP luciferase reporter, luminescence; percent of tunicamycin response over DMSO baseline. activation, % at 10 µM. 330,000 compounds, 0.34% hits. AID 449763;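 active = at 10 µM dose, activation of 40% or more, normalized to positive control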;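 note: 100% = tunicamycin at 10 µg/mL and 0% = DMSO alone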
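Dosing – one dose, 10 µM in 0.5% DMSO · System – CHO-CHOP cells, stable luciferase reporter of PERK-eIF2a-CHOP signalling · Input – 500 cells/well · Control set – tunicamycin 10 µg/mL final as positive, DMSO-only wells as negative · Timing – 6 h compound treatment, 37 °C · Measure – % activation vs tunicamycin · Technique – luminescence read with Steady-Glo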
XBP1 UPR activ = activators of adaptive arm of unfolded protein response (XBP1); 330,000 compounds, 0.33% hits; CHO-XBP1 luciferase reporter, IRE1-XBP1 UPR activation, luminescence; percent of tunicamycin response, DMSO as zero; AID 463104; activation, % at 20 µM;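 active = versus positive control, 20 µM dose yields 30% or more activation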;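 note: 100% = tunicamycin at 10 µg/mL and 0% = DMSO only wells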
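Material: CHO cell line with stable XBP1 luciferase reporter; schedule: 16-18 h cell attachment at 37 °C, then 6 h compound exposure; signal: glow luminescence from Steady-Glo reagent; medium: serum-containing F12 medium, 10% FBS; benchmarks: tunicamycin 10 µg/mL and vehicle-only wells; read-out: percent activation relative to tunicamycin reference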
CHOP confirm = confirmation of CHOP induction inhibitors; inhibition, % at 10 µM; shares compounds with CHOP inh; CHO-CHOP promoter luciferase reporter, tunicamycin-induced, luminescence; 2,100 compounds, 45% hits;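 active = mean of three repeat readings of reporter signal inhibition above a set limit, cut at about 70% in these data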;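 note: 0% = tunicamycin plus vehicle and 100% = wells lacking tunicamycin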
* = called active by the depositor; x = not tested or not shown.

SMILES | GAA850 FXN act | CHOP inh | UPR CHOP act | XBP1 UPR activ | CHOP confirm
Cc1ccc(-n2nnnc2SCC(=O)Nc2ccc3c(c2)OCCO3)cc1C | 0 | 35 | -1 | 0 | x
CCc1nc2c(OCCc3cccc(OC)c3)cccn2c1N(C)C(=O)c1ccc(OC)cc1 | -3 | x | x | x | x
CC(O)(c1cccc(F)c1)c1nc(-c2ccc3ccccc3c2)cs1 (configuration not stated) | 2 | x | x | x | x
CCOC(=O)CNC(=O)CN1CCCN(S(=O)(=O)c2ccc(Br)s2)CC1 | 3 | 6 | -2 | -3 | x
O=C1c2ccc3c4c(ccc(c24)C(=O)N1c1cccc(O)c1)C(=O)N(c1cccc(O)c1)C3=O | -4 | 101* | 1 | -2 | 86*
O=C(c1ccc(COc2ccc3ccccc3c2)o1)N1N=C(C(F)F)CC1(O)C(F)F (configuration not stated) | -4 | 111* | -1 | -1 | 56
Cc1nc2cc3c(=O)n(C)cnc3cc2n1Cc1ccccc1 | 4 | x | x | x | x
CCCNC(=O)c1nnsc1S(=O)c1ccc(Cl)cc1 (configuration not stated) | -14 | 107* | -11 | -8 | 141*
CCOC(=O)C1(C)CCCN(C(=O)c2cc(C#N)cs2)C1 (configuration not stated) | -2 | x | x | x | x
C=C1C(=O)C=C2CN(C(=O)c3ccccc3)[C@@](Cc3ccc(F)cc3)(C(=O)OC)[C@@H]12 | -13 | 109* | -9 | -10 | 128*
COc1ccc(OC)c(Nc2nc(-c3cccs3)cs2)c1 | 1 | 2 | 0 | -2 | x
CN(C)CCNc1ncnc2c1sc1nc(N3CCCC3)c3c(c12)CC(C)(C)OC3 | 3 | 20 | 1 | 6 | x
O=C1/C(=C/c2ccncc2)CCC/C1=C\c1ccncc1 | -16 | 98* | x | x | 78*
CC(=O)Cn1ncc(Br)c(Br)c1=O | 1 | 105* | x | x | 4
COc1cc(OC)c(/C=N/NC(=O)c2ccc(NC(C)=O)cc2)cc1Br | -3 | 104* | 2 | -2 | -9
COCCCNC(=O)c1cccc2c(-c3cccc(C(N)=O)c3)coc12 | 0 | x | x | x | x
COc1cc(NC(=O)COc2cc(C)cc3oc(=O)cc(C)c23)cc(OC)c1OC | -1 | x | x | x | x
O=C(Nc1ccc(Br)c(C(F)(F)F)c1)c1ccc(C(F)(F)F)cc1 | -4 | 102* | 15 | 8 | 98*
C=CCn1c(CCNC(=O)c2ccc(Cl)c(Cl)c2)nnc1SCCOc1ccc(OC)cc1 | -3 | 97* | 5 | -2 | 81*
COc1cc(Cc2cc(OC)c(O)c(OC)c2)cc(OC)c1O | -1 | x | x | x | x
CCCCCCOC(=O)Nc1ccc(S(=O)(=O)Nc2cccc([N+](=O)[O-])c2)cc1 | -1 | 106* | -2 | 1 | 110*
CCOC(=O)Cn1c(=NC(=O)c2nc3ccccc3s2)sc2cc(S(N)(=O)=O)ccc21 | 1 | 103* | 0 | 7 | 18
Cc1ccc2c(c1)c(=O)c1c3n2CCN(C(=O)CCl)C3CC1 (configuration not stated) | 0 | x | 2 | 1 | 19
COc1ccc(OC)c(N=c2ssnc2Cl)c1 | 1 | 107* | 1 | 0 | -6
Clc1ccc2[nH]c(-c3ccccc3)cc2c1 | 2 | 104* | 4 | 1 | 70*
SMILES | GAA850 FXN act | CHOP inh | UPR CHOP act | XBP1 UPR activ | CHOP confirm
CCCCc1c(C)c(C#N)c2[nH]c3ccccc3n2c1=O | 0 | 103* | -2 | 0 | 56
COc1ccc(C(O)c2nc(-c3ccccc3C)cs2)cc1 (configuration not stated) | 0 | x | x | x | x
CC(C)N1CCC1(C)C(=O)Nc1ccccc1OC(F)F (configuration not stated) | 1 | x | x | x | x
CNc1nc(NCc2ccc(N(C)C)cc2)c2sccc2n1 | 3 | x | x | x | x
Cc1[nH]n(-c2ccccc2)c(=O)c1N=Nc1ccccc1O | -3 | 105* | 3 | -1 | 19
NCC(c1ccco1)c1c[nH]c2ccccc12 (configuration not stated) | -1 | x | 0 | -3 | x
COc1cccc(CNc2nc3cc(-c4cnn(Cc5ccccc5)c4)sc3c(=O)n2C)c1 | -4 | x | x | x | x
Cc1oc(C)c2c(=O)ccc3c(c12)OC(N)=C(C#N)C3c1ccccc1 (configuration not stated) | -2 | 13 | -2 | -3 | x
OC[C@@H]1CN(Cc2cccc(C(F)(F)F)c2)C[C@H](n2cnc3c(NCc4ccncc4)ncnc32)O1 | 1 | x | x | x | x
